Activity calls are given as the source filed them. The calls are words filed in the database; no cut-off is given here.
Experiments:
RAW264.7 [1] = test: Effect on total AKT expression in LPS-stimulated mouse RAW264.7 cells at 40 uM preincubated for 30 mins followed by LPS-stimulation and measured up to 240 mins by Western blot analysis; assay type: ADME, cell-based; details: raw264.7, 4 h
Outline: (§1)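 RAW 264.7 cells were pretreated 30 min with compound (5 or 40 μM), then given LPS 1 μg/mL for several time points. Western blots of whole-cell lysates probed IκBα, total and Ser473-phospho Akt, and total and Tyr701-phospho STAT1, with GAPDH as loading reference. Detection used HRP chemiluminescence.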

RAW264.7 [2] = test: Antiinflammatory activity against mouse RAW264.7 cells assessed as inhibition of LPS induced COX2 expression preincubated for 30 mins followed by LPS challenge and measured after 16 hrs by Western blot analysis; assay type: functional, cell-based
RAW264.7 [3] = test: Antiinflammatory activity against mouse RAW264.7 cells assessed as inhibition of LPS induced COX2 mRNA expression preincubated for 30 mins followed by LPS challenge and measured after 3 to 12 hrs by SYBR green dye based qRT-PCR analysis; assay type: functional, cell-based
Outline: (§2)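 RAW 264.7 cells were pretreated 30 min, then given LPS 1 μg/mL for 3, 6, 9 or 12 h. Total RNA went to qRT-PCR with SYBR Green for Nos2/Ptgs2. Values were normalized to β-actin by 2^−ΔΔCT and expressed as fold change versus unstimulated cells. n = 3; means ± SD; significance versus LPS-only at p < 0.05.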

[4] = target: RAC-alpha serine/threonine-protein kinase (Mus musculus) (UniProt P31750); test: Inhibition of LPS-induced AKT phosphorylation at S473 residue in mouse RAW264.7 cells at 40 uM preincubated for 30 mins followed by LPS-stimulation and measured up to 240 mins by Western blot analysis; assay type: cell-based; outline: as §1
[5] = target: T1, I-kappa-B kinase (Mus musculus) (UniProt Q60680+O88351+O88522); test: Effect on IKK-mediated IkappaBalpha degradation in LPS-stimulated mouse RAW264.7 cells at 40 uM preincubated for 30 mins followed by LPS-stimulation and measured after 10 mins by Western blot analysis; assay type: cell-based; outline: as §1
RAW264.7 [6] = test: Antiinflammatory activity against mouse RAW264.7 cells assessed as inhibition of LPS induced COX2 expression at 50 uM preincubated for 30 mins followed by LPS challenge and measured after 16 hrs by Western blot analysis; assay type: functional, cell-based
Outline: (§3)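 RAW 264.7 cells in DMEM with 10% heat-inactivated FBS and penicillin/streptomycin at 37 °C, 5% CO2. Cells were pretreated 30 min at 50 μM, then given LPS 1 μg/mL for 16 h. iNOS and COX-2 protein were detected by Western blot (8–12% SDS-PAGE, PVDF, HRP secondary, chemiluminescence imaging), with equal total protein loaded by Bradford assay. n = 3.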

RAW264.7 [7] = test: Antiinflammatory activity against mouse RAW264.7 cells assessed as inhibition of LPS-induced nitric oxide production preincubated for 30 mins followed by LPS challenge and measured after 18 hrs by Griess assay; assay type: functional, cell-based
Outline: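 Macrophages (RAW 264.7, 5 × 10^5/well, 24 h settle) were pretreated 30 min in phenol-red-free medium at 0.128–5.0 or 1.0–40 μM, then given LPS 1 μg/mL for 18 h. Culture-supernatant nitrite was read by Griess reaction, and an IC50 was estimated from the concentration–response. n = 3.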

[8] = target: T2, Signal transducer and activator of transcription 1 (Mus musculus) (UniProt P42225); test: Inhibition of LPS-induced STAT1 phosphorylation at Y701 residue in mouse RAW264.7 cells at 40 uM preincubated for 30 mins followed by LPS-stimulation and measured up to 240 mins by Western blot analysis; assay type: cell-based; outline: as §1
T2 sequence (whole entry): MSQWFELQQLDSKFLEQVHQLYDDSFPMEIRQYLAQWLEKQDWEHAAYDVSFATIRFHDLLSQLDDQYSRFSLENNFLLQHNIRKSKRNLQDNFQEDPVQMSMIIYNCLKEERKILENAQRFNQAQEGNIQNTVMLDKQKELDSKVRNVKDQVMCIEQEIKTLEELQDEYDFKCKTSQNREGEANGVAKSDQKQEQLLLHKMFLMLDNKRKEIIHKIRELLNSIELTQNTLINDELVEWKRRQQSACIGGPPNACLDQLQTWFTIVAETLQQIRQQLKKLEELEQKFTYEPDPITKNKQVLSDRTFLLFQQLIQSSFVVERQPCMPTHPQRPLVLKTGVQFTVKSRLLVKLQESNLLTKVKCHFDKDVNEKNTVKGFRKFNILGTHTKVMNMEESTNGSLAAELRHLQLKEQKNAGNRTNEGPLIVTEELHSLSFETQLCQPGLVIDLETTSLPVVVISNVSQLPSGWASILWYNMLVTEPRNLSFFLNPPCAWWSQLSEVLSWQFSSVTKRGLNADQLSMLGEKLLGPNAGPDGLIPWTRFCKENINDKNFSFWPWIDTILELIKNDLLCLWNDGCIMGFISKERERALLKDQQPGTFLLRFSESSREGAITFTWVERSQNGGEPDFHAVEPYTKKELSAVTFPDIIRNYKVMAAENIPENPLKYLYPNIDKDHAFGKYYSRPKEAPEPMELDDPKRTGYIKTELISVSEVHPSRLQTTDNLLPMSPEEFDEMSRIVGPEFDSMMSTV

[9] = target: T1, I-kappa-B kinase (Mus musculus); test: Effect on IKK-mediated IkappaBalpha degradation in LPS-stimulated mouse RAW264.7 cells assessed as IkappaBalpha recovery at 40 uM preincubated for 30 mins followed by LPS-stimulation and measured after 20 to 240 mins by Western blot analysis; assay type: cell-based; outline: as §1
RAW264.7 [10] = test: Antiinflammatory activity against mouse RAW264.7 cells assessed as inhibition of LPS induced iNOS expression preincubated for 30 mins followed by LPS challenge and measured after 16 hrs by Western blot analysis; assay type: functional, cell-based
[11] = Effect on SAPK/JNK1/2 phosphorylation at T183/Y185 residues in mouse RAW264.7 cells at 40 uM measured after 30 mins by Western blot analysis; assay type: ADME, cell-based; details: raw264.7, 0.5 h
RAW264.7 [12] = test: Antiinflammatory activity against mouse RAW264.7 cells assessed as inhibition of LPS induced iNOS expression at 50 uM preincubated for 30 mins followed by LPS challenge and measured after 16 hrs by Western blot analysis; assay type: functional, cell-based; outline: as §3
RAW264.7 [13] = test: Antiinflammatory activity against mouse RAW264.7 cells assessed as inhibition of LPS-induced nitric oxide production by measuring nitrite levels at 50 uM preincubated for 30 mins followed by LPS challenge and measured after 16 hrs by Griess assay (reference value: 32.4 +/- 0.9 uM); assay type: functional
RAW264.7 [14] = test: Effect on total STAT1 expression in LPS-stimulated mouse RAW264.7 cells at 40 uM preincubated for 30 mins followed by LPS-stimulation and measured up to 240 mins by Western blot analysis; assay type: ADME, cell-based; details: raw264.7, 4 h; outline: as §1
RAW264.7 [15] = test: Antiinflammatory activity against mouse RAW264.7 cells assessed as inhibition of LPS induced iNOS mRNA expression preincubated for 30 mins followed by LPS challenge and measured after 3 to 12 hrs by SYBR green dye based qRT-PCR analysis; assay type: functional, cell-based; outline: as §2
[16] = target: T2, Signal transducer and activator of transcription 1 (Mus musculus); test: Inhibition of LPS-induced STAT1 phosphorylation at Y701 residue in mouse RAW264.7 cells at 5 uM preincubated for 30 mins followed by LPS-stimulation and measured up to 240 mins by Western blot analysis; assay type: cell-based; outline: as §1
RAW264.7 [17] = test: Effect on total AKT expression in LPS-stimulated mouse RAW264.7 cells at 5 uM preincubated for 30 mins followed by LPS-stimulation and measured up to 240 mins by Western blot analysis; assay type: ADME, cell-based; details: raw264.7, 4 h; outline: as §1
RAW264.7 [18] = test: Effect on total STAT1 expression in LPS-stimulated mouse RAW264.7 cells at 5 uM preincubated for 30 mins followed by LPS-stimulation and measured up to 240 mins by Western blot analysis; assay type: ADME, cell-based; details: raw264.7, 4 h; outline: as §1
[19] = target: T1, I-kappa-B kinase (Mus musculus); test: Effect on IKK-mediated IkappaBalpha degradation in LPS-stimulated mouse RAW264.7 cells assessed as IkappaBalpha recovery at 5 uM preincubated for 30 mins followed by LPS-stimulation and measured after 20 to 240 mins by Western blot analysis; assay type: cell-based; outline: as §1
[20] = Effect on SAPK/JNK1/2 phosphorylation at T183/Y185 residues in mouse RAW264.7 cells at 5 uM measured after 30 mins by Western blot analysis; assay type: ADME, cell-based; details: raw264.7, 0.5 h
[21] = target: T1, I-kappa-B kinase (Mus musculus); test: Effect on IKK-mediated IkappaBalpha degradation in LPS-stimulated mouse RAW264.7 cells at 5 uM preincubated for 30 mins followed by LPS-stimulation and measured after 10 mins by Western blot analysis; assay type: cell-based; outline: as §1
[22] = target: RAC-alpha serine/threonine-protein kinase (Mus musculus) (UniProt P31750); test: Inhibition of LPS-induced AKT phosphorylation at S473 residue in mouse RAW264.7 cells at 5 uM preincubated for 30 mins followed by LPS-stimulation and measured up to 240 mins by Western blot analysis; assay type: cell-based; outline: as §1

RAC-alpha serine/threonine-protein kinase (Mus musculus), sequence (P31750 whole entry): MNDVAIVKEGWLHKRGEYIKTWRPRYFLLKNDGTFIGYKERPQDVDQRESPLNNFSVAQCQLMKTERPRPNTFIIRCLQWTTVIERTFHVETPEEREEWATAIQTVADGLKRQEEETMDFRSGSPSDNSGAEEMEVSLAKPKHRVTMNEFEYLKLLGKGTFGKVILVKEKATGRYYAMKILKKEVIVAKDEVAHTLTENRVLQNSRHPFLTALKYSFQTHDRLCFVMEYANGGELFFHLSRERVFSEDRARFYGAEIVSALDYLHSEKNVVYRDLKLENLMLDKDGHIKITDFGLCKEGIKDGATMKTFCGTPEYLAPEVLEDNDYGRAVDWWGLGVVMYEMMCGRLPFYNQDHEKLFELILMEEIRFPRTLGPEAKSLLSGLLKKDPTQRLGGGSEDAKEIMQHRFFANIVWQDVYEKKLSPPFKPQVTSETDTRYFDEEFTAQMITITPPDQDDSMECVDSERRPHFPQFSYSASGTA

Compound	inhibition (RAW264.7 [2])	inhibition (RAW264.7 [3])	inhibition (RAW264.7 [6])	IC50 (RAW264.7 [7])	inhibition (RAW264.7 [10])	inhibition (RAW264.7 [12])	Activity (RAW264.7 [13])	inhibition (RAW264.7 [15])	further results
CO[C@H]1CC(=O)[C@]2(C)[C@H]3CC[C@]4(C)[C@](O)([C@@](C)(O)[C@H]5CC(C)=C(C)C(=O)O5)CC[C@@]4(O)[C@@H]3C[C@H]3O[C@]32[C@H]1O	Dose-dependent effect	Dose-dependent effect	Active	13.8 µM	Dose-dependent effect	Active	1.1 µM	Dose-dependent effect	Activity (RAW264.7 [1]): Non-Toxic; inhibition [4]: Active; Activity [5]: inactive; inhibition [8]: Active; Activity [9]: inactive; Activity [11]: Not Active; Activity (RAW264.7 [14]): Non-Toxic
CC1=C(C)C(=O)O[C@@H]([C@](C)(O)[C@]2(O)CC[C@@]3(O)[C@@H]4C[C@H]5O[C@]56[C@@H](O)C=CC(=O)[C@]6(C)[C@H]4CC[C@]23C)C1	Dose-dependent effect	Dose-dependent effect	Active	1.8 µM	Dose-dependent effect	Active	0.9 µM	Dose-dependent effect	inhibition [16]: Active; Activity (RAW264.7 [17]): Non-Toxic; Activity (RAW264.7 [18]): Non-Toxic; Activity [19]: inactive; Activity [20]: Not Active; Activity [21]: inactive; inhibition [22]: Active

From ChEMBL document CHEMBL4422643, “Physalactone and 4β-Hydroxywithanolide E Isolated from Physalis peruviana Inhibit LPS-Induced Expression of COX-2 and iNOS Accompanied by Abatement of Akt and STAT1” (J Nat Prod, 2019)
